# Experimental data published in article PMC8349901 (Journal of Peptide Science, 2021).
# Non-standard residues stand in square brackets, D forms with d. Residues, ends and D or L forms follow the SMILES beside them. Bip = N[C@@H](Cc1ccc(-c2ccccc2)cc1)C(=O)O
# Experiments:
# [1] = Self-assembly kinetics by circular dichroism over 24 h; assay type: physicochemical; settings: CD at 0, 1, 2, 4, 12, 24 h; 0.2 mM peptide, 5% HFIP/water, 25°C
# Summary of the method: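 Lyophilized peptide, quantified by 215-nm HPLC calibration tied to amino acid analysis, was dissolved in HFIP, then water was added (pH 3–4 from residual TFA). Solutions were vortexed for 1 min and sonicated for 5 min. Spectra were scanned from 260 to 190 nm in a 0.1-mm quartz cell with 1.0-nm step, 1.0-nm bandwidth and 3 s per step, starting immediately after preparation.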
# [2] = Negative-stain TEM of self-assembled nanoribbon morphology; assay type: physicochemical; settings: 0.2 mM peptide, 5% HFIP/water, average of at least 100 measurements; for Nanoribbon width: pH 3–4, room temperature
# Summary of the method: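 Peptide, quantified by HPLC peak area against amino-acid-analysis-calibrated curves, dissolved in HFIP and diluted with water to 0.2 mM (5% HFIP, pH 3–4 from residual TFA). Vortexed 1 min, sonicated 5 min. Assembled sample applied to carbon-coated copper grids for 30 s, blotted, stained 2 min with 5% uranyl acetate, and water-washed. Imaged at 80 kV. Dimensions averaged over ≥100 distinct fibrils.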
# [3] = amino acid; glycine defined as 0; higher π = more hydrophobic; cited from earlier work
Structure (SMILES),Nanoribbon width [2] [nm],Helical pitch ([2]; left-handed helical nanoribbons) [nm],evolution of CD signal over 24 h (self-assembly kinetics) [1],partition coefficient (π) between octanol and water relative to glycine [3]
"CC(=O)N[C@@H](Cc1c[nH]c2ccccc12)C(=O)N[C@@H](CCCCN)C(=O)N[C@@H](Cc1c[nH]c2ccccc12)C(=O)N[C@@H](CCC(=O)O)C(=O)N[C@@H](Cc1c[nH]c2ccccc12)C(=O)N[C@@H](CCCCN)C(=O)N[C@@H](Cc1c[nH]c2ccccc12)C(=O)N[C@@H](CCC(=O)O)C(N)=O [Peptide 3, Ac‐(WKWE)2‐NH2] (Ac-WKWEWKWE-NH2)",7.3 ± 1.6,–,occurring over 24 h,–
"N[C@@H](CCc1ccccc1)C(=O)O [Hph, homophenylalanine]",–,–,–,2.10
"N[C@@H](Cc1ccccc1)C(=O)O [Phe, phenylalanine]",–,–,–,1.79
"N[C@@H](Cc1c[nH]c2ccccc12)C(=O)O [Trp, tryptophan]",–,–,–,2.25

# Second part, led by results:
Nanoribbon width [2] [nm],Helical pitch ([2]; left-handed helical nanoribbons) [nm],Structure (SMILES),evolution of CD signal over 24 h (self-assembly kinetics) [1],partition coefficient (π) between octanol and water relative to glycine [3]
5.5 ± 0.9,–,"CC(=O)N[C@@H](Cc1ccc(-c2ccccc2)cc1)C(=O)N[C@@H](CCCCN)C(=O)N[C@@H](Cc1ccc(-c2ccccc2)cc1)C(=O)N[C@@H](CCC(=O)O)C(=O)N[C@@H](Cc1ccc(-c2ccccc2)cc1)C(=O)N[C@@H](CCCCN)C(=O)N[C@@H](Cc1ccc(-c2ccccc2)cc1)C(=O)N[C@@H](CCC(=O)O)C(N)=O [Peptide 6, Ac‐(BipKBipE)2‐NH2] (Ac-[Bip]K[Bip]E[Bip]K[Bip]E-NH2)",no effect on evolution of signal intensity over time,–
8.8 ± 0.8,19.1 ± 1.3,"CC(=O)N[C@@H](Cc1ccccc1)C(=O)N[C@@H](CCCCN)C(=O)N[C@@H](Cc1ccccc1)C(=O)N[C@@H](CCC(=O)O)C(=O)N[C@@H](Cc1ccccc1)C(=O)N[C@@H](CCCCN)C(=O)N[C@@H](Cc1ccccc1)C(=O)N[C@@H](CCC(=O)O)C(N)=O [Peptide 1, Ac‐(FKFE)2‐NH2]",–,–
2.9 ± 0.5,–,"CC(=O)N[C@@H](Cc1ccc(-c2ccccc2)cc1)C(=O)N[C@@H](CCCCN)C(=O)N[C@@H](Cc1ccccc1)C(=O)N[C@@H](CCC(=O)O)C(=O)N[C@@H](Cc1ccccc1)C(=O)N[C@@H](CCCCN)C(=O)N[C@@H](Cc1ccccc1)C(=O)N[C@@H](CCC(=O)O)C(N)=O [Peptide 9, Ac‐BipKFEFKFE‐NH2] (Ac-[Bip]KFEFKFE-NH2)",intensified dramatically over 24 h,–
